Data set [1] concerns the target T1, Phosphodiesterase 6 (Bos taurus) (UniProt P23439+P16586+P11541+P22571+P04972+Q95142). Nature of the data set: Percentage inhibition of bovine Phosphodiesterase 6 at 2 uM (n=2-3). It counts as protein assay. The essentials: (§1)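 Enzyme purified from bovine retinas; cyclic nucleotide phosphodiesterase activity measured by a two-step procedure. Values are either IC50 or percent inhibition at the single test concentration stated.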

Data set [2] has as its target T2, cGMP-specific 3',5'-cyclic phosphodiesterase (Homo sapiens, UniProt O76074). Nature of the data set: Inhibition of human Phosphodiesterase 5 (n=2-3).
In data set [3] the target is T1, Phosphodiesterase 6 (Bos taurus). Nature of the data set: Percentage inhibition of bovine Phosphodiesterase 6 at 0.2 uM (n=2-3). It counts as protein assay. The gist of the method: as §1
The target in data set [4] is T2, cGMP-specific 3',5'-cyclic phosphodiesterase. In words: Percentage inhibition of human Phosphodiesterase 5 at 2 uM (n=2-3). The gist of the method: (§2)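 Phosphodiesterase 5 purified from human platelets; activity measured by a two-step cyclic nucleotide phosphodiesterase procedure. Percent inhibition recorded at the single stated concentration.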
The nature of data set [5]: Half-life was observed. In kind it is ADME.
Data set [6] deals with T2, cGMP-specific 3',5'-cyclic phosphodiesterase. In words: Percentage inhibition of human Phosphodiesterase 5 at 20 uM (n=2-3). The essentials: as §2
The target of the next data set is Phosphodiesterase 6. In words: Inhibition of bovine Phosphodiesterase 6 (n=2-3). In kind it is protein assay, Bos taurus.
For data set [7], the target named is T2, cGMP-specific 3',5'-cyclic phosphodiesterase. Nature of the data set: Percentage inhibition of human Phosphodiesterase 5 at 0.2 uM (n=2-3). The gist of the method: as §2

A word on the inhibition: it is the change of the read-out against control, counted positive when it falls. What is called IC50 is the concentration at which inhibition is half-maximal. Read a low IC50 as inhibition by little substance. Take `CCOCc1nc2c(=O)n(Cc3ccccc3)nc(C)c2c2cc(-c3ccccc3)nn12`: in data set [1], the inhibition stood at 45%. In data set [2], this compound returned a 50% inhibitory concentration (IC50) of 350 nM.

Regarding `Cc1nn(Cc2cccc(OP(=O)(O)O)c2)c(=O)c2nc(C)n3nc(-c4ccccc4)cc3c12`, the inhibition in data set [3] came out at 28.6%. The same compound showed a half-maximal inhibitory concentration (IC50) in data set [2] of 230 nM.

With `Cc1nn(Cc2ccccc2)c(=O)c2nc(CC3CCCC3)n3nc(-c4ccccc4)cc3c12`, the inhibition stood at 18.2% in data set [4] and 4.2% in data set [1].

For orientation: half-life means the time in which the quantity being followed falls by half. Low readings indicate fast loss, high ones slow loss. For `CN1CC(=O)N2[C@H](c3ccc4c(c3)OCO4)c3[nH]c4ccccc4c3C[C@@H]2C1=O`, the half-life in data set [5] is above 17 h.

For the compound `Cc1nn(Cc2ccccc2)c(=O)c2nc(C)n3nc(-c4ccccc4)cc3c12`, the inhibition in data set [1] was 25%. Besides, in data set [2], the IC50 stood at 160 nM.

For the compound `Cc1nn(Cc2ccc([N+](=O)[O-])cc2)c(=O)c2nc(C)n3nc(-c4ccccc4)cc3c12`, the inhibition in data set [6] is 65.9%; in data set [1], 10.4%.

As for `Cc1nn(Cc2ccccc2)c(=O)c2nc(Cc3ccccc3)n3nc(-c4ccccc4)cc3c12`, the results for the inhibition in data set [4] and in data set [1] were 22.5% and 13.6%, respectively.

At Phosphodiesterase 6, `Cc1nn(Cc2ccccc2)c(=O)c2nc(C)n3nc(-c4ccc5c(c4)OCO5)cc3c12` came in with an IC50 of 78000 nM.

With `Cc1cccc(-c2nc3c(=O)n(Cc4ccccc4)nc(C)c3c3cc(-c4ccccc4)nn23)c1`, in data set [1], the inhibition was 11.5%. The compound also gave an IC50 in data set [2] of 75 nM.

As for `Cc1nn(CC2CCCCC2)c(=O)c2nc(C)n3nc(-c4ccccc4)cc3c12`, the 50% inhibitory concentration (IC50) at Phosphodiesterase 6 came out at 11000 nM; in data set [2], 3100 nM.

In the case of `Cc1nn(Cc2ccccc2)c(=O)c2nc(CCc3ccccc3)n3nc(-c4ccccc4)cc3c12`, the IC50 at Phosphodiesterase 6 came out at 30000 nM; in data set [2], 980 nM.

Regarding `Cc1nn(Cc2ccccc2)c(=O)c2nc(C)n3nc(C(C)(C)C)cc3c12`, the inhibition in data set [4] is 31%.

Consider `Cc1nn(Cc2ccccc2)c(=O)c2nc(-c3ccccn3)n3nc(-c4ccccc4)cc3c12`, for which, in data set [1], the inhibition was 21.3%. In data set [2], this compound displayed an IC50 of 81 nM.

Regarding `Cc1nn(Cc2ccccc2)c(=O)c2nc(Cc3ccncc3)n3nc(-c4ccccc4)cc3c12`, the inhibition in data set [1] came to 20.4%. In data set [2], this compound returned a half-maximal inhibitory concentration (IC50) of 450 nM.

In the case of `Cc1nn(Cc2ccccc2)c(=O)c2nc(C)n3nc(-c4ccc([N+](=O)[O-])cc4)cc3c12`, the inhibition was 14.4% in data set [3] and 65.5% in data set [6].

On to `Cc1nn(Cc2ccc(N)cc2)c(=O)c2nc(C)n3nc(-c4ccccc4)cc3c12`, for which the IC50 was 2000 nM at Phosphodiesterase 6 and 1100 nM in data set [2].

Consider `CSCc1nc2c(=O)n(Cc3ccccc3)nc(C)c2c2cc(-c3ccccc3)nn12`, for which the inhibition in data set [1] turned out to be 38.1%. In data set [2], this compound returned an IC50 of 100 nM.

On to `Cc1nn(Cc2ccccc2)c(=O)c2nc(C)n3nc(-c4ccccn4)cc3c12`, for which the IC50 against Phosphodiesterase 6 was determined as 10000 nM; in data set [2] it was 270 nM.

Take `Cc1nn(Cc2ccccc2)c(=O)c2nc(CCC(=O)O)n3nc(-c4ccccc4)cc3c12`: the figures for the IC50 (against Phosphodiesterase 6; in data set [2]) were 590 nM and 430 nM, respectively.

`Cc1nn(Cc2ccccc2)c(=O)c2nc(C)n3nc(-c4ccc(N)cc4)cc3c12`: the inhibition in data set [1] was found to be 4.5%. Further, the half-maximal inhibitory concentration (IC50) in data set [2] worked out at 920 nM.

As to `Cc1nn(Cc2ccccc2)c(=O)c2nc(CC3CCCCC3)n3nc(-c4ccccc4)cc3c12`, the results for the inhibition in data set [4] and in data set [1] were 33.6% and 19.2%, respectively.

On to `CCC(C)c1nc2c(=O)n(Cc3ccccc3)nc(C)c2c2cc(-c3ccccc3)nn12` (centres undefined), for which the inhibition in data set [1] came out at 42.5%. Besides, the midpoint of inhibition in data set [2], the IC50, lay at 34 nM.

Consider `Cc1nn(Cc2ccccc2)c(=O)c2nc(CCCCC(=O)O)n3nc(-c4ccccc4)cc3c12`, for which the concentration for half-maximal inhibition (IC50) stood at 63 nM against Phosphodiesterase 6 and 90 nM in data set [2].

On to `Cc1nn(Cc2ccccc2)c(=O)c2nc(-c3cccnc3)n3nc(-c4ccccc4)cc3c12`, for which the inhibition in data set [1] was 17.7%. This compound registered an IC50 in data set [2] of 180 nM.

Consider `Cc1nn(Cc2ccccc2)c(=O)c2nc(-c3ccncc3)n3nc(-c4ccccc4)cc3c12`, for which the inhibition in data set [4] is 69%; in data set [1] it was -4.8%.

With `Cc1nn(Cc2ccccc2)c(=O)c2nc(/C=C/C(=O)O)n3nc(-c4ccccc4)cc3c12`, the values for the half-inhibitory concentration (IC50) (against Phosphodiesterase 6; in data set [2]) were 580 nM and 320 nM, respectively.

Consider `COCc1nc2c(=O)n(Cc3ccccc3)nc(C)c2c2cc(-c3ccccc3)nn12`, for which, in data set [1], the inhibition was 53.3%. Besides, in data set [2], the IC50 turned out to be 100 nM.

With `Cc1nn(Cc2ccccc2)c(=O)c2nc(CCCC(=O)O)n3nc(-c4ccccc4)cc3c12`, the results for the half-maximal inhibitory concentration (IC50) (on Phosphodiesterase 6; in data set [2]) were 110 nM and 30 nM, respectively.

Consider `CCC(CC)c1nc2c(=O)n(Cc3ccccc3)nc(C)c2c2cc(-c3ccccc3)nn12`, for which, in data set [1], the inhibition came to 37.4%. Besides, 67 nM corresponded to half-maximal inhibition in data set [2] (IC50).

As for `Cc1ccccc1-c1nc2c(=O)n(Cc3ccccc3)nc(C)c2c2cc(-c3ccccc3)nn12`, the inhibition in data set [4] amounted to 55.1%.

Consider `Cc1nn(-c2ccccc2)c(=O)c2nc(C)n3nc(-c4ccccc4)cc3c12`, for which the results for the inhibition in data set [7] and in data set [3] were 11.9% and 3.7%, respectively.

As for `CCC(C)c1nc2c(=O)n(Cc3cccc(OP(=O)(O)O)c3)nc(C)c2c2cc(-c3ccccc3)nn12` (centres undefined), the inhibition in data set [1] worked out at 66.9%. Besides, the midpoint of inhibition in data set [2], the IC50, lay at 59 nM.

`CCC(C)c1nc2c(=O)n(Cc3ccccc3)nc(C)c2c2cc(-c3ccccn3)nn12` (centres undefined): the inhibition in data set [1] is 34.6%. This compound gave a concentration for half-maximal inhibition (IC50) in data set [2] of 39 nM.

On to `Cc1nn(Cc2ccccc2)c(=O)c2nc(-c3ccccc3)n3nc(-c4ccccc4)cc3c12`, for which the results for the half-maximal inhibitory concentration (IC50) (against Phosphodiesterase 6; in data set [2]) were 2800 nM and 81 nM, respectively.

The values above are taken from ChEMBL document CHEMBL1144391, “New pyrazolo[1',5':1,6]pyrimido[4,5-d]pyridazin-4(3H)-ones as potent and selective PDE5 inhibitors” (Bioorg Med Chem Lett, 2005).
